Results as given in ChEMBL document CHEMBL1131531, “cycloSal-2',3'-dideoxy-2',3'-didehydrothymidine monophosphate (cycloSal-d4TMP): synthesis and antiviral evaluation of a new d4TMP delivery system” (J Med Chem, 1998).

Assays:
CCRF-CEM [1] = assay: Antiviral activity was measured on HIV-1 in wild-type CEM/O cells; assay type: functional, cell-based, Homo sapiens
CCRF-CEM [2] = assay: Antiviral activity was measured on HIV-2 in wild-type CEM/O cells; assay type: functional, cell-based, Homo sapiens
CCRF-CEM [3] = assay: The cytotoxicity was measured on wild type CEM/O cells.; assay type: functional; conditions: Homo sapiens
[4] = Partition coefficient was measured.; assay type: ADME; conditions: octanol/water
Summary of the method: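 Compound dissolved in 1-octanol and mixed with equal volume of phosphate buffer (10 mmol, pH 6.8). Vortexed 10 min, phases separated by centrifugation. Each phase analysed by reversed-phase HPLC (UV 265 nm). Pa taken as the quotient of peak areas.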

CCRF-CEM [5] = assay: The cytotoxicity was measured on wild type CEM/O cells for S configuration; assay type: functional; conditions: Homo sapiens
[6] = Half-life period was measured in RPMI-1640 culture medium at 37 degree C without FCS.; assay type: ADME; conditions: RPMI-1640 culture medium without FCS
CCRF-CEM [7] = assay: (§1) Antiviral activity was measured on HIV-2 in mutant thymidine kinase-deficient CEM/TK- cells; assay type: functional, cell-based; conditions: Homo sapiens
[8] = Half-life period was measured in 30 mM sodium borate buffer at pH 8.9 at 37 degree C; assay type: ADME
CCRF-CEM [9] = assay: Antiviral activity was measured on HIV-1 in wild-type CEM/O cells for S configuration; assay type: functional, cell-based; conditions: Homo sapiens
CCRF-CEM [10] = assay: Antiviral activity was measured on HIV-2 in wild-type CEM/O cells for R configuration; assay type: functional, cell-based; conditions: Homo sapiens
CCRF-CEM [11] = assay: Antiviral activity was measured on HIV-2 in wild-type CEM/O cells for S configuration; assay type: functional, cell-based; conditions: Homo sapiens
[12] = Half-life period was measured in 30 mM sodium phosphate buffer at pH 7.3 at 37 degree C; assay type: ADME
[13] = Half-life period was measured in RPMI-1640 culture medium at 37 degree C with 10% heat-inactivated fetal calf serum..; assay type: ADME; conditions: cattle
CCRF-CEM [14] = assay: Antiviral activity was measured on HIV-2 in mutant thymidine kinase-deficient CEM/TK- cells for R configuration; assay type: functional, cell-based; conditions: Homo sapiens
CCRF-CEM [15] = assay: Antiviral activity was measured on HIV-1 in wild-type CEM/O cells for R configuration; assay type: functional, cell-based; conditions: Homo sapiens
[16] = Half-life period was measured in 30 mM TRIS buffer at pH 6.9 at 37 degree C; assay type: ADME
CCRF-CEM [17] = assay: The cytotoxicity was measured on wild type CEM/O cells for R configuration; assay type: functional; conditions: Homo sapiens
CCRF-CEM [18] = assay: Antiviral activity was measured on HIV-2 in mutant thymidine kinase-deficient CEM/TK- cells for S configuration; assay type: functional, cell-based; conditions: Homo sapiens
MT4 [19] = assay: Antiviral activity was measured on HIV-1 in MT-4 cells; assay type: functional, cell-based; conditions: Homo sapiens
MT4 [20] = assay: Antiviral activity was measured on HIV-2 in MT-4 cells; assay type: functional, cell-based; conditions: Homo sapiens
MT4 [21] = assay: Antiviral activity was measured on HIV-1 in MT-4 cells for R configuration; assay type: functional, cell-based; conditions: Homo sapiens
MT4 [22] = assay: Antiviral activity was measured on HIV-2 in MT-4 cells for R configuration; assay type: functional, cell-based; conditions: Homo sapiens
CCRF-CEM [23] = assay: The cytotoxicity was measured on wild type CEM/O cells; assay type: functional; conditions: Homo sapiens
CCRF-CEM [24] = assay: as §1; assay type: functional, cell-based; conditions: Homo sapiens; remark: listed apart in the source
Summary of the method: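 CEM/O or TK-deficient CEM/TK- cells at 4 × 10⁵ cells/mL infected with HIV-1 (HTLV-IIIB) or HIV-2 (LAV 2) at ~100 CCID50/mL. Infected suspension mixed 1:1 with serial compound dilutions. Giant cell formation scored microscopically after 4 days.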

COc1ccc(O)c(CO)c1
EC50 (CCRF-CEM [1]; Homo sapiens, CCRF-CEM): > 250000 nM | EC50 (CCRF-CEM [2]; Homo sapiens, CCRF-CEM): > 250000 nM | CC50 (CCRF-CEM [3]): 158 µM

Cc1ccc2c(c1)COP(=O)(OC[C@@H]1C=C[C@H](n3cc(C)c(=O)[nH]c3=O)O1)O2 (stereo partly specified)
Pa [4]: 5.4

COc1cccc2c1OP(=O)(OCC1C=CC(n3cc(C)c(=O)[nH]c3=O)O1)OC2 (stereo unspecified)
CC50 (CCRF-CEM [5]): 84 µM | EC50 (CCRF-CEM [1]; Homo sapiens, CCRF-CEM): 170 nM | half-life [6]: 192 min | Pa [4]: 1.4 | EC50 (CCRF-CEM [7]): 170 nM | half-life [8]: 24 min | EC50 (CCRF-CEM [2]; Homo sapiens, CCRF-CEM): 420 nM | EC50 (CCRF-CEM [9]): 470 nM | EC50 (CCRF-CEM [10]): 170 nM | EC50 (CCRF-CEM [11]): 1030 nM | half-life [12]: 84 min | CC50 (CCRF-CEM [3]): 35 µM | half-life [13]: 120 min | EC50 (CCRF-CEM [14]): 120 nM | EC50 (CCRF-CEM [15]): 140 nM | half-life [16]: 570 min | CC50 (CCRF-CEM [17]): 38 µM | EC50 (CCRF-CEM [18]): 9.67 µM

Cc1cccc2c1OP(=O)(OC[C@@H]1C=C[C@H](n3cc(C)c(=O)[nH]c3=O)O1)OC2 (stereo partly specified)
CC50 (CCRF-CEM [5]): 76 µM | EC50 (CCRF-CEM [1]; Homo sapiens, CCRF-CEM): 87 nM | half-life [6]: 960 min | EC50 (MT4 [19]): 28 nM | Pa [4]: 5.1 | EC50 (CCRF-CEM [7]): 93 nM | half-life [8]: 90 min | EC50 (CCRF-CEM [2]; Homo sapiens, CCRF-CEM): 120 nM | EC50 (CCRF-CEM [9]): 420 nM | EC50 (CCRF-CEM [10]): 67 nM | EC50 (CCRF-CEM [11]): 1100 nM | half-life [12]: 612 min | CC50 (CCRF-CEM [3]): 21 µM | EC50 (MT4 [20]): 33 nM | half-life [13]: 546 min | EC50 (CCRF-CEM [14]): 63 nM | EC50 (CCRF-CEM [15]): 80 nM | half-life [16]: 4110 min | CC50 (CCRF-CEM [17]): 11 µM | EC50 (CCRF-CEM [18]): 0.7 µM | EC50 (MT4 [21]): 12 nM | EC50 (MT4 [22]): 11 nM

Cc1cn([C@H]2C=C[C@@H](COP3(=O)OCc4ccccc4O3)O2)c(=O)[nH]c1=O (stereo partly specified)
Pa [4]: 1.9

Cc1cn([C@H]2C=C[C@@H](CO)O2)c(=O)[nH]c1=O [STAVUDINE]
EC50 (CCRF-CEM [1]; Homo sapiens, CCRF-CEM): 180 nM | EC50 (CCRF-CEM [1]; ccrf-cem): 180 nM | EC50 (MT4 [19]): 18 nM | CC50 (CCRF-CEM [23]): 56 µM | Pa [4]: 0.15 | EC50 (CCRF-CEM [7]): 15000 nM | EC50 (CCRF-CEM [2]; Homo sapiens, CCRF-CEM): 260 nM | EC50 (CCRF-CEM [2]; ccrf-cem): 260 nM | CC50 (CCRF-CEM [3]): 56 µM | EC50 (MT4 [20]): 22 nM

OCc1ccccc1O [SALICYL ALCOHOL]
EC50 (CCRF-CEM [1]; Homo sapiens, CCRF-CEM): > 250000 nM | EC50 (CCRF-CEM [2]; Homo sapiens, CCRF-CEM): > 250000 nM | CC50 (CCRF-CEM [3]): > 250 µM

COc1ccc2c(c1)COP(=O)(OC[C@@H]1C=C[C@H](n3cc(C)c(=O)[nH]c3=O)O1)O2 (stereo partly specified)
EC50 (CCRF-CEM [1]; Homo sapiens, CCRF-CEM): 180 nM | half-life [6]: 432 min | Pa [4]: 2.3 | EC50 (CCRF-CEM [7]): 800 nM | half-life [8]: 64.2 min | EC50 (CCRF-CEM [2]; Homo sapiens, CCRF-CEM): 700 nM | half-life [12]: 432 min | CC50 (CCRF-CEM [3]): 39 µM | half-life [13]: 258 min | half-life [16]: 1700 min

Cc1cn([C@H]2C[C@H](N=[N+]=[N-])[C@@H](CO)O2)c(=O)[nH]c1=O [ZIDOVUDINE]
EC50 (CCRF-CEM [1]; Homo sapiens, CCRF-CEM): 7 nM | EC50 (CCRF-CEM [7]): > 100000 nM | CC50 (CCRF-CEM [3]): > 100 µM

Cc1cn([C@H]2C=C[C@@H](COP3(=O)OCc4cc([N+](=O)[O-])ccc4O3)O2)c(=O)[nH]c1=O (stereo partly specified)
EC50 (CCRF-CEM [1]; Homo sapiens, CCRF-CEM): 290 nM | Pa [4]: 1.5 | EC50 (CCRF-CEM [24]): 40 µM | EC50 (CCRF-CEM [2]; Homo sapiens, CCRF-CEM): 400 nM | CC50 (CCRF-CEM [3]): 75 µM

Cc1cc(C)c2c(c1)COP(=O)(OCC1C=CC(n3cc(C)c(=O)[nH]c3=O)O1)O2 (stereo unspecified)
Pa [4]: 15.3

Cc1cccc(CO)c1O
EC50 (CCRF-CEM [1]; Homo sapiens, CCRF-CEM): > 250000 nM | EC50 (CCRF-CEM [2]; Homo sapiens, CCRF-CEM): > 250000 nM | CC50 (CCRF-CEM [3]): > 250 µM

Cc1cn(C2C=CC(COP3(=O)OCc4cc(Cl)ccc4O3)O2)c(=O)[nH]c1=O (stereo unspecified)
EC50 (MT4 [19]): 31 nM | Pa [4]: 7.6 | EC50 (CCRF-CEM [24]): 2.67 µM | EC50 (CCRF-CEM [2]; Homo sapiens, CCRF-CEM): 1400 nM | CC50 (CCRF-CEM [3]): 49 µM | EC50 (MT4 [20]): 38 nM
